# How the values were obtained:
# [1] = Stability assessed as snake venom phosphodiesterase-mediated compound degradation at 5 nmol incubated for 180 mins by reversed-phase HPLC method; format: ADME; details: serpentes, 3 h
# Outline: (§1)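 Dimers incubated with snake venom phosphodiesterase or in 10% fetal bovine serum, then reactions analysed by reversed-phase HPLC; peak areas of intact dimer used to give the fraction of intact dimer over time.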
# [2] = Stability in 28% NH3 aq, 55 degC incubated for 8 hrs assessed as compound degradation in to PDE dimer d(TpT) by reversed-phase HPLC method; format: physicochemical
# Outline: (§2)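 Untreated and treated dimers compared by reversed-phase HPLC on a C18 column, eluted with a linear 5–25% acetonitrile gradient over 20 min in 50 mM triethylammonium acetate, pH 7.0.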
# [3] = system: Serum; test: Stability in 10% FBS assessed as compound degradation at 5 nmol incubated for 180 mins by reversed-phase HPLC method; format: ADME, cell-free, Bos taurus; details: cattle, 3 h; outline: as §1
# [4] = Stability in 28% NH3 aq, incubated for 2 hrs at room temperature assessed as compound degradation by reversed-phase HPLC method; format: physicochemical; outline: as §2
# [5] = system: A549; test: Permeability in human A549 cells assessed as relative fluorescence intensity at 10 uM incubated for 8 hrs at 37 degC in presence of serum free medium by spectrofluorometry; format: ADME, cell-based; details: a549, 8 h
# Outline: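 A549 cells exposed to TAMRA-labeled oligonucleotides (in 10 mM Tris–HCl, 1 mM EDTA, pH 8) without transfection reagent; after incubation, PBS wash, lysis and lysate fluorescence read on a spectrofluorometer; n = 4.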
# [6] = Solubility in water; format: physicochemical; details: buffer
compound,measurement,setting,value
CCOP(=O)(OC[C@H]1O[C@@H](n2cc(C)c(=O)[nH]c2=O)C[C@@H]1O)O[C@H]1C[C@H](n2cc(C)c(=O)[nH]c2=O)O[C@@H]1CO (stereo partly drawn),Stability,[1],Stable
same,Stability,[2],Stable
same,Stability,[3],Stable
same,Stability,[4],Stable
COP(=O)(OC[C@H]1O[C@@H](n2cc(C)c(=O)[nH]c2=O)C[C@@H]1O)O[C@H]1C[C@H](n2cc(C)c(=O)[nH]c2=O)O[C@@H]1CO (stereo partly drawn),Stability,[2],Unstable
same,Stability,[4],Unstable
Cc1cn([C@H]2C[C@H](OP(=O)(O)OC[C@H]3O[C@@H](n4cc(C)c(=O)[nH]c4=O)C[C@@H]3OP(=O)(O)OC[C@H]3O[C@@H](n4cc(C)c(=O)[nH]c4=O)C[C@@H]3OP(=O)(O)OC[C@H]3O[C@@H](n4cc(C)c(=O)[nH]c4=O)C[C@@H]3OP(=O)(O)OC[C@H]3O[C@@H](n4cc(C)c(=O)[nH]c4=O)C[C@@H]3OP(=O)(O)OC[C@H]3O[C@@H](n4cc(C)c(=O)[nH]c4=O)C[C@@H]3OP(=O)(O)OC[C@H]3O[C@@H](n4cc(C)c(=O)[nH]c4=O)C[C@@H]3OP(=O)(O)OC[C@H]3O[C@@H](n4cc(C)c(=O)[nH]c4=O)C[C@@H]3OP(=O)(O)OC[C@H]3O[C@@H](n4cc(C)c(=O)[nH]c4=O)C[C@@H]3OP(=O)(O)OC[C@H]3O[C@@H](n4cc(C)c(=O)[nH]c4=O)C[C@@H]3OP(=O)(O)OCCC(O)COCCCNC(=O)c3ccc(C(=O)O)c(C4=C5C=CC(=[N+](C)C)C=C5OC5C=C(N(C)C)C=CC45)c3)[C@@H](COP(=O)(O)O)O2)c(=O)[nH]c1=O (stereo partly drawn),Flu intensity,[5],1
Cc1cn([C@H]2C[C@H](OP(=O)(O)OC[C@H]3O[C@@H](n4cc(C)c(=O)[nH]c4=O)C[C@@H]3OP(=O)(O)OC[C@H]3O[C@@H](n4cc(C)c(=O)[nH]c4=O)C[C@@H]3OP(=O)(O)OC[C@H]3O[C@@H](n4cc(C)c(=O)[nH]c4=O)C[C@@H]3OP(=O)(O)OC[C@H]3O[C@@H](n4cc(C)c(=O)[nH]c4=O)C[C@@H]3OP(=O)(O)OC[C@H]3O[C@@H](n4cc(C)c(=O)[nH]c4=O)C[C@@H]3OP(=O)(O)OC[C@H]3O[C@@H](n4cc(C)c(=O)[nH]c4=O)C[C@@H]3OP(=O)(O)OC[C@H]3O[C@@H](n4cc(C)c(=O)[nH]c4=O)C[C@@H]3OP(=O)(O)OC[C@H]3O[C@@H](n4cc(C)c(=O)[nH]c4=O)C[C@@H]3OP(=O)(O)OC[C@H]3O[C@@H](n4cc(C)c(=O)[nH]c4=O)C[C@@H]3OP(=O)(O)OCCC(O)COCCCNC(=O)c3ccc(C(=O)O)c(C4=C5C=CC(=[N+](C)C)C=C5OC5C=C(N(C)C)C=CC45)c3)[C@@H](COP(=O)(O)OCCCCNCCCNCCCCNCCCNCCCCO)O2)c(=O)[nH]c1=O (stereo partly drawn),Flu intensity,[5],5.45
CCOP(=O)(OC[C@H]1O[C@@H](n2cc(C)c(=O)[nH]c2=O)C[C@@H]1OP(=O)(OCC)OC[C@H]1O[C@@H](n2cc(C)c(=O)[nH]c2=O)C[C@@H]1OP(=O)(OCC)OC[C@H]1O[C@@H](n2cc(C)c(=O)[nH]c2=O)C[C@@H]1OP(=O)(OCC)OC[C@H]1O[C@@H](n2cc(C)c(=O)[nH]c2=O)C[C@@H]1OP(=O)(OCC)OC[C@H]1O[C@@H](n2cc(C)c(=O)[nH]c2=O)C[C@@H]1OP(=O)(OCC)OC[C@H]1O[C@@H](n2cc(C)c(=O)[nH]c2=O)C[C@@H]1OP(=O)(OCC)OC[C@H]1O[C@@H](n2cc(C)c(=O)[nH]c2=O)C[C@@H]1OP(=O)(OCC)OC[C@H]1O[C@@H](n2cc(C)c(=O)[nH]c2=O)C[C@@H]1OP(=O)(OCC)OC[C@H]1O[C@@H](n2cc(C)c(=O)[nH]c2=O)C[C@@H]1OP(=O)(O)OCCC(O)COCCCNC(=O)c1ccc(C(=O)O)c(C2=C3C=CC(=[N+](C)C)C=C3OC3C=C(N(C)C)C=CC23)c1)O[C@H]1C[C@H](n2cc(C)c(=O)[nH]c2=O)O[C@@H]1COP(=O)(O)OCCCCNCCCNCCCCNCCCNCCCCO (stereo partly drawn),solubility,[6],soluble
same,Flu intensity,[5],33.1
CCOP(=O)(OC[C@H]1O[C@@H](n2cc(C)c(=O)[nH]c2=O)C[C@@H]1OP(=O)(OCC)OC[C@H]1O[C@@H](n2cc(C)c(=O)[nH]c2=O)C[C@@H]1OP(=O)(OCC)OC[C@H]1O[C@@H](n2cc(C)c(=O)[nH]c2=O)C[C@@H]1OP(=O)(OCC)OC[C@H]1O[C@@H](n2cc(C)c(=O)[nH]c2=O)C[C@@H]1OP(=O)(OCC)OC[C@H]1O[C@@H](n2cc(C)c(=O)[nH]c2=O)C[C@@H]1OP(=O)(OCC)OC[C@H]1O[C@@H](n2cc(C)c(=O)[nH]c2=O)C[C@@H]1OP(=O)(OCC)OC[C@H]1O[C@@H](n2cc(C)c(=O)[nH]c2=O)C[C@@H]1OP(=O)(OCC)OC[C@H]1O[C@@H](n2cc(C)c(=O)[nH]c2=O)C[C@@H]1OP(=O)(OCC)OC[C@H]1O[C@@H](n2cc(C)c(=O)[nH]c2=O)C[C@@H]1OP(=O)(O)OCCC(O)COCCCNC(=O)c1ccc(C(=O)O)c(C2=C3C=CC(=[N+](C)C)C=C3OC3C=C(N(C)C)C=CC23)c1)O[C@H]1C[C@H](n2cc(C)c(=O)[nH]c2=O)O[C@@H]1COP(=O)(O)O (stereo partly drawn),Flu intensity,[5],16
Cc1cn([C@H]2C[C@H](OP(=O)(O)OC[C@H]3O[C@@H](n4cc(C)c(=O)[nH]c4=O)C[C@@H]3O)[C@@H](CO)O2)c(=O)[nH]c1=O,Stability,[1],Unstable
same,Stability,[3],Unstable

# Reference: ChEMBL document CHEMBL3608243, “Synthesis of novel cationic spermine-conjugated phosphotriester oligonucleotide for improvement of cell membrane permeability” (Bioorg Med Chem Lett, 2015)
